Laboratory results taken from publication PMC6636858 (European journal of medicinal chemistry, 2019).
Like-named read-outs stand apart in the source and are kept apart here. Each block holds one compound with its values, some of them ahead of it. Peptide text beside a SMILES is read from it. * marks the point of attachment. AMC = Cc1cc(=O)oc2cc(N*)ccc12; Cbz = O=C(OCc1ccccc1)*

Key:
[1] = molecular target: T1, Cathepsin L (Cat L, human liver) (Homo sapiens, UniProt P07711); assay: CatL inhibition constants / Km, fluorogenic substrate Z-Phe-Arg-AMC; type: biochemical
T1 sequence (P07711 114-288 limits assumed): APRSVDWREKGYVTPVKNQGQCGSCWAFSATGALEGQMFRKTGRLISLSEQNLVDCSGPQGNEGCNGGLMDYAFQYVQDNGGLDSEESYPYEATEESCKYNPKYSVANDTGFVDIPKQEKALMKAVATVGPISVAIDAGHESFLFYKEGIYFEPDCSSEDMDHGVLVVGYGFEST
T1 sequence (P07711 292-333 limits assumed): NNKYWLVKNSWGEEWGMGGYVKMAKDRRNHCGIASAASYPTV

[2] = molecular target: T2, Cathepsin B (CatB, human liver) (Homo sapiens, UniProt P07858); assay: CatB inhibition constants / Km, fluorogenic substrate Z-Arg-Arg-AMC; type: biochemical
HT-29 cells = assay: SDS-PAGE autoradiography of intracellular adducts in cell lysate; type: cell-based, human; conditions: E-64 10 μM or N1 20 μM
Summary of the method: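 HT-29 cells (1 × 10^6/well) incubated 4 h at 37 °C with radioconjugate (20 μCi, 0.74 MBq, in 1 mL medium), ± E-64 (10 μM as added) or N1 (20 μM as added). Cells PBS-washed and given fresh medium. At chosen times, pooled from 3 wells, trypsinized and lysed in RIPA plus protease inhibitor (15 min on ice). Cleared lysate heated in SDS sample buffer (85 °C, 2 min) and run on 16% Tris-glycine gel (110 V, 90 min).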

human CatL = human CatL (Homo sapiens, UniProt P07711); assay: SDS-PAGE autoradiography of adduct formation with purified CatL; type: biochemical; conditions: E-64 10 μM or N1 20 μM
Chain of human CatL (P07711 114-288 limits assumed): as the sequence (P07711 114-288 limits assumed) above
Chain of human CatL (P07711 292-333 limits assumed): as the sequence (P07711 292-333 limits assumed) above

human CatB = human CatB (Homo sapiens, UniProt P07858); assay: SDS-PAGE autoradiography of adduct formation with purified CatB; type: biochemical; conditions: E-64 10 μM or N1 20 μM
[3] = molecular target: T2, Cathepsin B (CatB, human liver); conditions: read-out: Michaelis-Menten constant (Km), reported value; cited from earlier work
[4] = molecular target: T1, Cathepsin L (Cat L, human liver); conditions: read-out: Michaelis-Menten constant (Km), literature value; CatL; cited from earlier work

Compound: 3-(((S)-1-(((S)-1-((2-azidoethyl)amino)-5-guanidino-1-oxopentan-2-yl)amino)-4-methyl-1-oxopentan-2-yl)carbamoyl)oxirane-2-carboxylic acid [1a]
- second order rate constant ki/Ki ([1]; CatL): 16000 ± 1300 M⁻¹ s⁻¹
- second order rate constant ki/Ki ([2]; CatB): 130000 ± 1900 M⁻¹ s⁻¹

Compound: Cc1cc(=O)oc2cc(NC(=O)[C@H](CCCN=C(N)N)NC(=O)[C@H](CCCN=C(N)N)NC(=O)OCc3ccccc3)ccc12 [Z-Arg-Arg-AMC] (Cbz-Arg-Arg-{AMC})
- Km [3]: 390 ± 20 µM
- Km ([2]; read-out: Michaelis-Menten constant (Km), CatB substrate): 189 ± 2 µM

Further lines, with some results ahead:

- inhibition of CatB ([2]; over the test concentration ranges): No inhibition
Compound: CC(C)C[C@H](NC(=O)CCC(=O)O)C(=O)N[C@@H](CCCNC(=N)N)C(=O)NCCN=[N+]=[N-] [1b, 4-(((S)-1-(((S)-1-((2-azidoethyl)amino)-5-guanidino-1-oxopentan-2-yl)amino)-4-methyl-1-oxopentan-2-yl)amino)-4-oxobutanoic acid]

- effect of co-incubated agent on ^177Lu-NE1a adduct formation with CatL (human CatL): prevented adduct formation
- effect of co-incubated agent on ^177Lu-NE1a adduct formation with CatB (human CatB): prevented adduct formation
Compound: CC(C)C[C@H](NC(=O)[C@H]1O[C@@H]1C(=O)O)C(=O)NCCCCN=C(N)N [E-64]
- effect of co-incubated agent on ^177Lu-NE1a intracellular adduct formation (HT-29 cells): unaffected

- Km ([1]; read-out: Michaelis-Menten constant (Km), CatL substrate): 36 ± 3 µM
Compound: Cc1cc(=O)oc2cc(NC(=O)C(CCCN=C(N)N)NC(=O)C(Cc3ccccc3)NC(=O)OCc3ccccc3)ccc12 (stereo not drawn) [Z-Phe-Arg-AMC] (Cbz-Phe-Arg-{AMC}; configuration not given here)
- Km [4]: 21.5 ± 3.2 µM
